According to ChEMBL document CHEMBL4732088, “Identification and optimization of piperlongumine analogues as potential antioxidant and anti-inflammatory agents via activation of Nrf2” (Eur J Med Chem, 2021):
Activity calls are given as the source filed them. The calls are words filed in the database; no cut-off is given here.

Key:
[1] = tested on: PC-12; experiment: Prevention of H2O2-induced calcium overload in rat PC12 cells assessed as reduction in intracellular free calcium by measuring mean fluorescence intensity at 5 uM pretreated with compound followed by H2O2 addition measured after 24 hrs by Fluo-3AM based fluorescence assay (reference value: 17791.36%); format: functional
[2] = tested on: PC-12; experiment: Neuroprotective activity against H2O2-induced cell damage in rat PC12 cells assessed as cell viability at 20 uM after 24 hrs by MTT assay (reference value: 46 +/- 4.12 %); format: functional; details: read-out: Activity
[3] = tested on: BV-2; experiment: Antiinflammatory activity in mouse BV2 cells transfected with Nrf2 siRNA assessed as inhibition of LPS-induced IL-6 production at 20 uM pretreated with compound followed by LPS stimulation for 18 hrs
[4] = tested on: PC-12; experiment: Protection against H2O2-induced apoptosis in rat PC12 cells assessed as viable cells at 20 uM incubated for 24 hrs by annexin V FITC/propidium iodide staining based flow cytometry (reference value: 79.3 %); format: functional; details: read-out: Activity
[5] = tested on: PC-12; experiment: Protection against H2O2-induced oxidative damage in rat PC12 cells assessed as intracellular ROS level by measuring mean fluorescence intensity at 10 uM pretreated with compound followed by H2O2 stimulation by DCFH-DA staining based flow cytometry (reference value: 233032.55); format: functional
[6] = tested on: PC-12; experiment: Protection against H2O2-induced apoptosis in rat PC12 cells assessed as necrotic cells at 10 uM incubated for 24 hrs by annexin V FITC/propidium iodide staining based flow cytometry (reference value: 0.6 %); format: functional
[7] = tested on: PC-12; experiment: Protection against 6-OHDA-induced oxidative damage in rat PC12 cells assessed as intracellular ROS level by measuring mean fluorescence intensity at 20 uM pretreated with compound followed by 6-OHDA stimulation by DCFH-DA staining based flow cytometry (reference value: 26327.34); format: functional
[8] = biological target: T1, Nuclear factor erythroid 2-related factor 2 (Mus musculus) (UniProt Q60795); experiment: Activation of Nrf2 in mouse BV2 cells assessed as inhibition of LPS-induced IL-6 production at 5 to 20 uM by ELISA; format: cell-based; details: BV-2, filed as activator, dose 5-20 µM
T1 sequence (whole entry): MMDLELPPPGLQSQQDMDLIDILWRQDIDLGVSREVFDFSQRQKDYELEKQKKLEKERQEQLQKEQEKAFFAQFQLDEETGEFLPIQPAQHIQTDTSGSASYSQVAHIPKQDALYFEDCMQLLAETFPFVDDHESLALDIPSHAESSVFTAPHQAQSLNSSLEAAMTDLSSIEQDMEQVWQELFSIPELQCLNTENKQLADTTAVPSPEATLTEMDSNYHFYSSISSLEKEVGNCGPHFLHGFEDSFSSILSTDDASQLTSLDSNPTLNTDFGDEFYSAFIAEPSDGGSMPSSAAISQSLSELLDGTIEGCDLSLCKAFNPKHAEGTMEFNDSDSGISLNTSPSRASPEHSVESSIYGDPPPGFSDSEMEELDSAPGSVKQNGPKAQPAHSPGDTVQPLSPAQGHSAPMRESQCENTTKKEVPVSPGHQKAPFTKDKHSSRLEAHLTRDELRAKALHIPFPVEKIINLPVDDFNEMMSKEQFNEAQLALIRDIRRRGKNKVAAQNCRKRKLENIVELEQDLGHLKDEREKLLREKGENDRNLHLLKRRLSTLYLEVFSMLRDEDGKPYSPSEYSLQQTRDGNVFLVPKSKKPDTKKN
Outline: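 BV2 microglia pretreated with compound, then LPS-stimulated; IL-6 quantified by ELISA kit; mean ± SD, n = 3.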

[9] = biological target: T2, Nuclear factor erythroid 2-related factor 2 (Rattus norvegicus) (UniProt O54968); experiment: Activation of Nrf2 in rat PC12 cells assessed as increase in GCLC protein level at 20 uM after 24 hrs by Western blot analysis; format: cell-based; details: PC-12, filed as activator
T2 sequence (whole entry): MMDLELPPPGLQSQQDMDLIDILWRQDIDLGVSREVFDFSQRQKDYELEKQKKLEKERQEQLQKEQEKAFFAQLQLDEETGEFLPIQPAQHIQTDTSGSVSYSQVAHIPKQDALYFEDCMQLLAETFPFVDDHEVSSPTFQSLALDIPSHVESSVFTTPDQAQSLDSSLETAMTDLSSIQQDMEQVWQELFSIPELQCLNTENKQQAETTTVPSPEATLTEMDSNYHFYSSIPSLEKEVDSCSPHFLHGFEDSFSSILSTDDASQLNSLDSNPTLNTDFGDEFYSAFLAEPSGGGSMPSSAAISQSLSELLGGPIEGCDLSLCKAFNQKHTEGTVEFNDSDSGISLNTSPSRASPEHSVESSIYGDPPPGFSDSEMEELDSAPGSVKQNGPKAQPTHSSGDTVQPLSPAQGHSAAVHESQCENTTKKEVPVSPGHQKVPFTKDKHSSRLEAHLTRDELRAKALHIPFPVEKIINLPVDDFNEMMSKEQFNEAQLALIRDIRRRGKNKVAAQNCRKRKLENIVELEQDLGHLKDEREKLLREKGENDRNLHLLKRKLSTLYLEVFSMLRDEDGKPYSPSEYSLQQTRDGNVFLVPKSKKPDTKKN

[10] = biological target: T2, Nuclear factor erythroid 2-related factor 2 (Rattus norvegicus); experiment: Activation of Nrf2 in rat PC12 cells assessed as increase in GCLM protein level at 20 uM after 12 hrs by Western blot analysis; format: cell-based; details: PC-12, filed as activator
[11] = tested on: PC-12; experiment: Protection against 6-OHDA-induced apoptosis in rat PC12 cells assessed as viable cells at 20 uM incubated for 24 hrs by annexin V FITC/propidium iodide staining based flow cytometry (reference value: 72.0 %); format: functional; details: read-out: Activity
[12] = biological target: T2, Nuclear factor erythroid 2-related factor 2 (Rattus norvegicus); experiment: Activation of Nrf2 in rat PC12 cells assessed as increase in HO-1 protein level at 20 uM after 12 hrs by Western blot analysis; format: cell-based; details: PC-12, filed as activator
[13] = tested on: PC-12; experiment: Protection against H2O2-induced mitochondrial dysfunction in rat PC12 cells assessed as change in mitochondrial membrane potential loss at 20 uM pretreated with compound followed by H2O2 addition by JC-1 staining based flow cytometry (reference value: 21.3 %); format: functional
Outline: (§1)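 Mitochondrial membrane potential in PC12 cells pretreated with compound (5, 10, 20 μM), then exposed to H₂O₂ (200 μM) or 6-OHDA (150 μM). JC-1 staining, red-to-green fluorescence shift read by flow cytometry. Mean ± SD, n = 3.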

[14] = tested on: PC-12; experiment: Protection against H2O2-induced apoptosis in rat PC12 cells assessed as late apoptotic cells at 20 uM incubated for 24 hrs by annexin V FITC/propidium iodide staining based flow cytometry (reference value: 16.2 %); format: functional
[15] = tested on: PC-12; experiment: Protection against 6-OHDA-induced mitochondrial dysfunction in rat PC12 cells assessed as change in mitochondrial membrane potential loss at 5 uM pretreated with compound followed by 6-OHDA addition by JC-1 staining based flow cytometry (reference value: 26.8 %); format: functional; outline: as §1
[16] = Antioxidant activity assessed as DPPH radical scavenging activity; format: functional
[17] = tested on: PC-12; experiment: Neuroprotective activity against 6-OHDA-induced apoptosis in rat PC12 cells assessed as reduction in apoptotic nuclei at 5 to 20 uM pretreated with compound followed by Hoechst 33342 staining based fluorescence microscopy analysis; details: dose 5-20 µM

For `CCN(C)C(=O)N1CCN(C(=O)/C=C/c2ccc(F)cc2)C1=O`, the Flu intensity [1] was 8721.73, the viability at 20 µM [2] was 75% and the Activity [3] was “inactive”. It also gave a viability at 20 µM [4] of 93.7%, a Flu intensity [5] of 146612.92 and an Activity [6] of 0.2%. For the same compound, the Flu intensity [7] was 9730, the Activity [8] was “Active” and the Activity [9] was “Active”. For the same compound, the Activity [10] was “Active”, the viability at 20 µM [11] was 89% and the Activity [12] was “Active”. It also gave an Activity [13] of 7.2%, an Activity [14] of 3.7% and an Activity [15] of 20.5%. For the same compound, the Activity [16] was “inactive” and the Activity [17] was “Active”.
